According to the EternaBench riboswitch data:

System: MS2 coat protein
Test: apparent Kd, MS2 coat protein; higher = weaker binding; RNA-MaP array; FMN 200 µM where present
Procedure, shortened: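 Green signal was scaled to red-channel RNA signal and control-cluster median Fmax, and the apparent Kd was taken as the median of filtered per-cluster binding-curve fits. The binding series used SNAP-549-labelled MS2 coat protein from 0.7 or 1.5 nM, doubling to 3 µM, on designs transcribed by stalled E. coli RNA polymerase on Illumina sequencing-chip clusters. Each series ran without and then with constant ligand in 100 mM Tris-HCl pH 7.5, 80 mM KCl, 4 mM MgCl2, BSA, DTT, yeast tRNA and Tween-20.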

[1] = designed as: OFF switch for flavin mononucleotide, no ligand
[2] = ligand present: flavin mononucleotide, designed as: OFF switch for flavin mononucleotide
[3] = designed as: ON switch for flavin mononucleotide, no ligand
[4] = ligand present: flavin mononucleotide, designed as: ON switch for flavin mononucleotide

Sequence | apparent Kd [1] | apparent Kd [2] | apparent Kd [3] | apparent Kd [4]
GCGUACAUAUCAGGAUAUCAUUGAAUGGAUUAACACAGUGAAUACAUGAGGAUCACCCAUGUGCUUGAGAAGGGAUUACAACGC | 0.0109 µM | 0.0094 µM |  | 
GCGUACUGAGGAUAUACAUGAGGAUCACCCAUGUGACACAGCGUUUAGUGAUGAAUUUGUAGAAGGCAGUAGGC | 0.146 µM | 0.219 µM |  | 
GCGUAUAUAUUAUUUAUUUAACUGUCAGAAGGUGAGAAGACGACAUGAGGAUCACCCAUGUUAUUCAAGGAUAUGAUAAUGCGC |  |  | 0.0135 µM | 0.00894 µM
GCGUCACAAUUAGAACCGAUACGAACAUGAGGAUCACCCAUGUAGGAUAUGCUAGAAGUUGAGUUGCAGAAGGACAUUUAUCGC | 0.0111 µM | 0.0106 µM |  | 
GCGUCAGAAUUAAUUGUGACAGACAGAAGGCAAUAGUAUGUGACCGACAUGAGGAUCACCCAUGUUGAGGAUAUGUAUUGACGC | 0.00526 µM | 0.00653 µM |  | 
GCGUCAGAAUUAAUUGUGACAUACAGAAGGCAAUAGUUUAUUUCAGACAUGAGGAUCACCCAUGUUGAGGAUAUGUAUUUACUC | 0.00892 µM | 0.00782 µM |  | 
GCGUCGUCGACUGAUAACAAGCCUAGAAGGCGGACAUGAGGAUCACCCAUGUCUGAUCCUCGGCCCGAGGAUAUAGGUUAAUGG | 0.0286 µM | 0.0134 µM |  | 
GCGUGGUGUCUAGGAUAUGCCGUGCAACGAGGAGCAGAAGGAGACAUGAGGAUCACCCAUGUAAGCUUAGCCGCUCACAGAGGG | 0.0268 µM | 0.0737 µM |  | 
GCGUGUCAUGUAGGAUAUGACACAGGAAACUGGUCAGAAGGACAUGAGGAUCACCCAUGUAAAAUGUUCAAGAAUAACACAUGC | 0.0506 µM | 0.185 µM |  | 
GCGUUAGUAUCACAUGUAUUACAUGAGGAUCACCCAUGUUACUAGGAUAUGUAUUAGAAUUAUCAACAGAAGGAGUAAUAACGC | 0.0126 µM | 0.0203 µM |  | 
GCGUUGAACGAGAAGGCCAAUACAUGAGGAUCACCCAUGUAGUGAAGUAUUGGAGGAUAUCGAUCGUCGUCUCAUGAGCAACGC | 0.00888 µM | 0.0253 µM |  | 
GCGUUGUACGAGAAGGCCAAUACAUGAGGAUCACCCAUGUAAAGUUGUAAUGGAGGAUAUCGAACACAUUCAAUAAUGCAACGC | 0.00829 µM | 0.00566 µM |  | 
GCUAGGCAUGUCAGGAUAUGCUGAACCUUGGUUCAGCAGAAGGGACAUGAGGAUCACCCAUGUGCCAACCUAGC | 0.0574 µM | 0.613 µM |  | 
GCUAGUAUUGCAGGAUAUUGAGAAUAAUUAUUACAAGAAGGGCAUAACAUGAGGAUCACCCAUGUAUUCCUUAGUGAUACUAGC | 0.00624 µM | 0.00607 µM |  | 
GCUAGUAUUGCAGGAUAUUGAGAAUAAUUAUUCCAAGAAGGGCAUAACAUGAGGAUCACCCAUGUAUUCCUUAGUGAUACUAGC | 0.00439 µM | 0.00444 µM |  | 
GCUAGUAUUGCAGGAUAUUGAGAAUAAUUUUGGCAAGAAGGGCAUAACAUGAGGAUCACCCAUGUAUUCCUUAGUGAUACUAGC | 0.00658 µM | 0.00611 µM |  | 
GCUAGUAUUGCAGGAUAUUGAGAUUAAUUAAGGCAAGAAGGGCAUUACAUGAGGAUCACCCAUGUUUUCCUUAGUCAUACUAGC | 0.00712 µM | 0.0074 µM |  | 
GCUAGUCAUGUCAGGAUAUGCUGAACCUUGGUUCAGCAGAAGGGACAUGAGGAUCACCCAUGUGCCUAACUAGC | 0.0421 µM | 0.402 µM |  | 
GCUAUCAAUGUCAGGAUAUUUAUUUGGGCUUAAUUGAAGAAGGGACAUGAGGAUCACCCAUGUGGCGCAGAGUU | 0.0369 µM | 0.202 µM |  | 
GCUAUCGAUGUAGGAUAUGAUAUAGAAACUAUGUCAGAAGGACAUGAGGAUCACCCAUGUCAAUGGAUGGAGAGAAGAGAUGGC | 0.0267 µM | 0.0525 µM |  | 
GCUCAUAUCACAGGAUAUGGCCAGCAAAUUUGGCCAGAAGGGUGAUUCAUAUUAAAAUCACAUGAGGAUCACCCAUGUACGGCA |  |  | 0.166 µM | 0.321 µM
GCUCUUGUCAAGAAGGGCUCGCGGUACGCUGCAGCAGGAUAUUGACAUGAGGAUCACCCAUGUCGACCGGAACAUCUUUGAGGG | 0.0133 µM | 0.134 µM |  | 
GCUGACGAUGUAGGAUAUCUCGACGAUAAGUCGAGAGAAGGACAUGAGGAUCACCCAUGUAAACUCACGUCAGCGAGGAAACUC | 0.0161 µM | 0.0172 µM |  | 
GCUGCAAAUGAGAAGGCGAUCAUGAAACAUGAUCGAGGAUAUCAUGUUUACAUGAGGAUCACCCAUGUAUGGGUAUAUUGCAGC |  |  | 0.707 µM | 0.0143 µM
GCUGCAUAGGCAGGAUAUGCAAUAAUUCGGAUAAAAUAUAACGAAUUAACAUGAGGAUCACCCAUGUAGAAGGGCCUGUGCAGU | 0.00595 µM | 0.00572 µM |  | 
GCUGCAUGCAGAGGAUAUGACACAUGAGGAUCACCCAUGUAAUAAAUGAGAAUUUCGAAUGUAACUCAGAAGGCUGCAUGCAGC | 0.0542 µM | 0.186 µM |  | 
GCUGGAAAAGGAUAUACAUAACGUGCGUCAGCACGAGGCCUACAUGAGGAUCACCCAUGUAGAAGGUUUCCAGC | 0.0171 µM | 0.0259 µM |  | 

Sequence | apparent Kd [1] | apparent Kd [2] | apparent Kd [3] | apparent Kd [4]
GCUGGACGAGGAUAUACAUUCGUGCUUCGGCACGUAAGAUCACAUGAGGAUCACCCAUGUAGAAGGUGUCCAGC | 0.0421 µM | 0.2 µM |  | 
GCUGGGUCAGGAUAUACGAGAUCGAAAGAUCGAAGAUCCGUACAUGAGGAUCACCCAUGUAGAAGGGACUGGGC | 0.0214 µM | 0.0447 µM |  | 
GCUGUCGCAUGAGGAUAUGGUCAGGUUUCCUGACCAGAAGGCAUGUCAAUAGACAUGAGGAUCACCCAUGUAGUAAAGACAGCA |  |  | 0.447 µM | 0.0364 µM
GCUGUGGCAUGAGGAUAUGGUCUGCUUUGCAGACCAGAAGGCAUGUCAAUAGACAUGAGGAUCACCCAUGUAGUUAACACAGCA |  |  | 0.51 µM | 0.0386 µM
GGAAAGGACAGAGGAUAUACGUGCUAGAGAUACUAGCAAAAUUUCCUCACAUGAGGAUCACCCAUGUAGAAGGCUGUCCUAUCG | 0.0162 µM | 0.394 µM |  | 
GGAAAUCAUGUAGGAUAUGCAUGGCGAAGCUACGCAGAAGGACAUGAGGAUCACCCAUGUUAUAGCGUCCGAGAAAGGAUGCGA | 0.0556 µM | 0.114 µM |  | 
GGAAAUUAGCAAGGAUAUCGGCUCACUAUAACUUUAUGCCCUAGGACAUGAGGAUCACCCAUGUACGAGAAGGUGCUAACUACA | 0.0289 µM | 0.0307 µM |  | 
GGAAGACAAAGUCUUCCAUUACGAACAUGAGGAUCACCCAUGUAGGAUAUGCUACUCAAAGAGUAGCAGAAGGACAUGUGUCUU | 0.0274 µM | 0.12 µM |  | 
GGAAGACAAAGUCUUCCUAUUCGAACAUGAGGAUCACCCAUGUAGGAUAUGCUACUCAAAGAGUAGCAGAAGGACAUGUGCUUU | 0.0348 µM | 0.16 µM |  | 
GGAAGGUGAGGAUAUACAAUGACGGAAACGUCAGGUGAGAGACAUGAGGAUCACCCAUGUAGAAGGCACGGAGA | 0.0737 µM | 0.73 µM |  | 
GGAAUACAUGAGGAUCACCCAUGUAAGGAUAUGCUGAUUAAUUAAUUAUAAUUAUGCAGCAGAAGGUACAAAGG | 0.0859 µM | 0.104 µM |  | 
GGACAUCCCACAGGAUAUGCUGGACUUUGUCCAGCAGAAGGGUGAAAUACAUGAGGAUCACCCAUGUGGAUGUCCAUAUUUAAU |  |  | 0.747 µM | 0.253 µM
GGACAUGUCGUUUACAUGAGGAUCACCCAUGUCGAUGGACAUGAGGAUAUCGAUACAAAUUGUAUCGAGAAGGCAUGCAUGUCC |  |  | 0.0408 µM | 0.0185 µM
GGACGACACAUCUACAUGAGGAUCACCCAUGUCAAAAGACAUGAGGAUAUGCUACCUAAUUGGUAGCAGAAGGCAUGGUCGUCC |  |  | 1.37 µM | 0.0672 µM
GGACGUCACAUUAACAUGAGGAUCACCCAUGUAAAAUAACAUGAGGAUAUGGAUCCUAAUUGGAUCCAGAAGGCAUGGACGUCC |  |  | 0.00766 µM | 0.00558 µM
GGAGAUACAUGAGGAUCACCCAUGUAGGAUAUAUAGUAUAUAUAUAGCGAAAGCUAUAUAUAUAUAUAGAAGGGCGUACACACC | 0.00767 µM | 0.00802 µM |  | 
GGAGCACACAUUAACAUGAGGAUCACCCAUGUCAAAAGACAUGAGGAUAUGGAUCCGAAAAGGAUCCAGAAGGCAUCGUGCUCC |  |  | 0.413 µM | 0.0247 µM
GGAGCAGGGUCAGGAUAUGUAGGUAGACGGCAAAUAGAAGGGACAUGAGGAUCACCCAUGUAACAUUAAAAUGAAGCAAGGGAG | 0.0664 µM | 0.0715 µM |  | 
GGAGCAUAUGUCAGGAUAUCGUGGUCGAUAGAUCACGAGAAGGGACAUGAGGAUCACCCAUGUCAGUCCGCUCC | 0.0143 µM | 0.0207 µM |  | 
GGAGCCGGCACCGAGGAUAUUCAUAUUAAAACAUGAGGAUCACCCAUGUACCGCAGAAGCGGUUGGGAGAAGGCGGAUCGGCUCG |  |  | 0.691 µM | 0.0421 µM
GGAGCCGGCACCGAGGAUAUUCAUAUUAAAACAUGAGGAUCACCCAUGUAGAGCGAAAGCUCUUGGGAGAAGGCGGAUCGGCUCG |  |  | 0.73 µM | 0.0465 µM
GGAGCCGGCCUAGGAUAUUUCAUAUUUAAACAUGAGGAUCACCCAUGUAGGCCAGAAGGCCUUGGGAAGAAGGAGGUCGGCUCC |  |  | 0.0881 µM | 0.0175 µM
GGAGCCGGUACUGAGGAUAUUCAUAUUAAAACAUGAGGAUCACCCAUGUGGGCCAGAAGGCCUUGGGAGAAGGCAGACCAGCUCG |  |  | 0.238 µM | 0.0221 µM
GGAGCUCCCAUUAACAUGAGGAUCACCCAUGUCAAAAGACAUGAGGAUAUGCUACCUAAUUGGUAGCAGAAGGCAUGGAGCUCC |  |  | 1.16 µM | 0.081 µM
GGAUAGGACAGAGGAUAUACGUGCUAAAGAUACUAGCAAAAUUUCCUCACAUGAGGAUCACCCAUGUAGAAGGCUGUCCUAUCG | 0.0178 µM | 0.466 µM |  | 
GGAUAGGACAGAGGAUAUACGUGCUAGAGAUACUAGCAAAAUUUCCUCACAUGAGGAUCACCCAUGUAGAAGGCUGCCCUAUCG | 0.0138 µM | 0.374 µM |  | 
GGAUAGGACAGAGGAUAUACGUGCUAGAGAUACUAGCAAAAUUUCCUCACAUGAGGAUCACCCAUGUAGAAGGCUGUCCUAUAG | 0.0167 µM | 0.432 µM |  | 
